This is a sample that favours compounds with a hit; in the whole collection about 1.9% have one here.
ZTA DNA inh – counter-screen for EBNA-1 inhibitors: inhibitors of Epstein-Barr virus ZTA; ZTA-DNA binding, fluorescence polarization; P03206; inhibition, % at 11 µM; hit rate 0.15% among 320,000; in the data active = inhibition above about 33%
Target sequence (P03206 whole entry, looked up): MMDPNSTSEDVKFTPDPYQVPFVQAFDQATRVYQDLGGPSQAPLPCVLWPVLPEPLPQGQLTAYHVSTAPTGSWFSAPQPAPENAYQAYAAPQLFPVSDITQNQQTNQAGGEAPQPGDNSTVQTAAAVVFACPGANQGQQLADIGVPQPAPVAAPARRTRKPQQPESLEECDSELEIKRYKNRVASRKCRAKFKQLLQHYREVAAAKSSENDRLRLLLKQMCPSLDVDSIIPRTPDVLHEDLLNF
HCV core dimer – HCV core protein dimerization inhibition; TR-FRET GST/Flag-core106 dimerization, 1536-well; inhibition, % at 5 µM; hit rate 0.33% among 300,000;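 active = inhibition above the mean of all tested compounds plus 3 SD, set per screening campaign, cut at about 45% in these data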
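System: GST-tagged and Flag-tagged HCV core protein residues 1-106 / Input: core106 proteins, GST 13.5 nM and Flag 17 nM / Buffer or medium: KF-containing HEPES buffer, pH 7.45, DTT, CHAPS, BSA / Probe or stimulus: Eu-anti-GST and XL665-anti-Flag labelled anti-tag antibodies / Schedule: 4 h, 22.5 °C incubation / Technique: TR-FRET 671 and 617 nm emission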
NS3 helicase inh – HCV NS3 helicase inhibition; NS3 helicase DNA unwinding, Cy5 molecular beacon fluorescence; inhibition, % at 10.9 µM; hit rate 0.56% among 290,000; AID 1800;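 active = inhibition above the mean of all tested compounds plus 3 SD, set per campaign, cut at about 35% in these data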;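 note: 0% = DMSO wells and 100% = thioflavine S control wells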
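System: Hepatitis C virus NS3 helicase domain fragment enzyme | Reagent: Annealed dual-labelled DNA beacon duplex, ATP-started | Compound dosing: 10.9 µM single point, 0.8% DMSO | Incubation: 1 h reaction at 25 °C, ATP-initiated | Technique: Cy5 fluorescence | Evaluation: Percent inhibition from t60/t0 fluorescence ratio | Benchmarks: Low DMSO, high thioflavine S at 110 µM | Replication: Singlicate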
PP1 inh – counter-screen for PP5 inhibitors: inhibitors of human PP1-alpha | purified PP1alpha, OMFP fluorescence | inhibition, % at 6.7 µM | hit rate 0.9% among 320,000;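 active = inhibition above the mean inhibition of all tested compounds plus 3 SD, computed separately for each screening campaign, cut at about 15% in these data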
Target sequence (P62136 whole entry, looked up): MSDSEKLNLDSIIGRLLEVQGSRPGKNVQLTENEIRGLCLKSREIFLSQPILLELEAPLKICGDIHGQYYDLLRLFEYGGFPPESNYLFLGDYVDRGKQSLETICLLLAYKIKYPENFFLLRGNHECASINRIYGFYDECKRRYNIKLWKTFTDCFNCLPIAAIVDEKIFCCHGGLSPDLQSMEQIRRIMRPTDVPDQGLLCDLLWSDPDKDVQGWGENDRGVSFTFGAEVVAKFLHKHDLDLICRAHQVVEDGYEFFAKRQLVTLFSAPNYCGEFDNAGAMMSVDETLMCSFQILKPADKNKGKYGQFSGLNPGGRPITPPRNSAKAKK
EBNA-1 inh – blocks EBNA-1 binding to DNA; inhibition, % at 14.8 µM; EBNA-1 DNA binding, fluorescence polarization; hit rate 0.34% among 300,000; in the data active = inhibition above about 28%
NS3 hel confirm – HCV NS3 helicase inhibition, confirmation assay. shares compounds with NS3 helicase inh. NS3 helicase DNA unwinding, Cy5 molecular beacon fluorescence. inhibition, % at 10.9 µM. hit rate 31% among 1,600;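 active = inhibition above the mean of all tested compounds plus 3 SD, cutoff set per campaign, cut at about 36% in these data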
FID counter trip – intercalator displacement, NS3 helicase counter-screen; shares compounds with NS3 helicase inh; DNA fluorescent intercalator displacement, fluorescence; inhibition, % at 7.9 µM; hit rate 4% among 1,600; AID 1945; in the data active = inhibition above about 37%;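 note: 0% = vehicle and 100% = reference compound; higher means more displacement of ethidium bromide from the DNA hairpin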
DNA FID DR – displaces fluorescent intercalator from DNA, HCV helicase counter-screen. 120 tested, under 10 active. shares compounds with NS3 helicase inh. fluorescent intercalator displacement from DNA, fluorescence. AID 2172. IC50, µM; call rule not given here
EBNA-1 inh conf – EBNA-1 (EBV) inhibition, confirmation. hit rate 35% among 830. shares compounds with EBNA-1 inh. inhibition, % at 14.8 µM. Recombinant EBNA-1 DBD, Cy5-DNA fluorescence polarization;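 active = mean inhibition across replicates above a set limit taken from the earlier primary screen, cut at about 28% in these data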;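 note: plate controls were EBNA-1 protein with DMSO for no effect and wells lacking EBNA-1 for full effect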
ZTA DNA inh trip – blocks Epstein-Barr virus ZTA in triplicate, EBNA-1 counter-screen. shares compounds with EBNA-1 inh. Zta-ZRE DNA binding, Cy5 fluorescence polarization. inhibition, % at 11.1 µM. 830 tested, under 10 active;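 active = mean inhibition over triplicates above a set limit taken from the primary EBNA-1 screen, cut at about 37% in these data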;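 note: purified full length Zta protein with Cy5 labeled ZRE DNA probe; 0% = Zta with DMSO and 100% = wells lacking Zta protein; inhibitors lower polarization by freeing the labeled DNA probe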
PP1 inh confirm – confirmation of human PP1 phosphatase inhibitors; shares compounds with PP1 inh; purified PP1alpha, OMFP substrate fluorescence; inhibition, % at 6.7 µM; hit rate 52% among 1,900; AID 2358;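 active = mean PP1 inhibition above a set limit taken from the earlier primary screen, cut at about 15% in these data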
PP5 counter – inhibits human PP5 phosphatase in PP1 counter-screen; shares compounds with PP1 inh; purified PP5c, OMFP fluorescence; hit rate 4% among 1,900; inhibition, % at 6.7 µM;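 active = mean PP5 inhibition over triplicate wells above about 9.5% taken from the earlier PP1 screen, limit read from the data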
* = called active by the depositor.

Results for O=C1NC(=O)N(Cc2ccccc2)C(=O)/C1=C\c1ccco1 ?
ZTA DNA inh: 9; HCV core dimer: 3; NS3 helicase inh: 39*; PP1 inh: 0; EBNA-1 inh: -3; NS3 hel confirm: 20; FID counter trip: 24

What do the screens show for `Cc1cccc(NC(=O)N2C[C@H]3C[C@@H](C2)c2cccc(=O)n2C3)c1`?
ZTA DNA inh: 4; HCV core dimer: -5; NS3 helicase inh: 12; PP1 inh: 2; EBNA-1 inh: 6

What do the screens show for `O=C1NC(=O)C(=Cc2ccc(-c3ccccc3[N+](=O)[O-])o2)C(=O)N1`?
ZTA DNA inh: 3; HCV core dimer: 1; NS3 helicase inh: 45*; PP1 inh: -4; EBNA-1 inh: -14; NS3 hel confirm: -22; FID counter trip: 20

Results for CN1CCc2cc3c(c4c2C1Cc1ccccc1-4)OCO3 (stereo unspecified) ?
ZTA DNA inh: -11; HCV core dimer: 12; NS3 helicase inh: 44*; PP1 inh: 9; EBNA-1 inh: 0; NS3 hel confirm: -6; FID counter trip: 82*

How did Cn1cccc1/C=C1/C(=O)NC(=O)N(Cc2ccccc2)C1=O do in these assays?
ZTA DNA inh: -12; HCV core dimer: -7; NS3 helicase inh: 18; PP1 inh: 2; EBNA-1 inh: -9

Results for Cc1ccccc1N1C(=O)/C(=C/c2ccco2)C(=O)NC1=S ?
ZTA DNA inh: 69*; HCV core dimer: 70*; NS3 helicase inh: 81*; PP1 inh: 69*; EBNA-1 inh: 110*; NS3 hel confirm: 83*; FID counter trip: 21; PP1 inh confirm: 35*; PP5 counter: 2

Results for Cc1nn(Cc2ccccc2)c(Cl)c1C(=O)OC(C)C(=O)Nc1ccc(F)cc1Cl (stereo unspecified) ?
ZTA DNA inh: -5; HCV core dimer: 0; NS3 helicase inh: -14; PP1 inh: 3; EBNA-1 inh: 122*; EBNA-1 inh conf: 129*; ZTA DNA inh trip: -11

How did Cc1ccc(N2C(=O)CC(=O)NC2=O)cc1Cl do in these assays?
ZTA DNA inh: 4; HCV core dimer: -9; NS3 helicase inh: 45*; PP1 inh: -7; EBNA-1 inh: -3; NS3 hel confirm: -3; FID counter trip: 33

What do the screens show for `CCNC(=S)N(C)CCc1cc2c(c(OC)c1C=C1C(=O)N(C)C(=O)N(C)C1=O)OCO2`?
ZTA DNA inh: -10; HCV core dimer: -1; NS3 helicase inh: 6; PP1 inh: -4; EBNA-1 inh: 6

What do the screens show for `FC(F)(F)c1ccccc1CCN1CCNCC1`?
ZTA DNA inh: -12; HCV core dimer: -18; NS3 helicase inh: -14; PP1 inh: 1; EBNA-1 inh: 5

Results for Cc1ccc(NC(=O)CCNC(=O)N2C[C@H]3C[C@@H](C2)c2cccc(=O)n2C3)c(C)c1 ?
ZTA DNA inh: 5; HCV core dimer: 1; NS3 helicase inh: 14; PP1 inh: -6; EBNA-1 inh: -5

What do the screens show for `Clc1ccc(Cn2ccnc2)cn1`?
ZTA DNA inh: -8; HCV core dimer: -5; NS3 helicase inh: 21; PP1 inh: 6; EBNA-1 inh: -4

How did CCOc1cccc(N2C(=O)CC(=O)NC2=O)c1 do in these assays?
ZTA DNA inh: 8; HCV core dimer: -4; NS3 helicase inh: 59*; PP1 inh: 1; EBNA-1 inh: 4; NS3 hel confirm: -22; FID counter trip: 3

Results for COC(=O)C1=C(c2ccc(S(C)(=O)=O)cc2)C[C@@H]2CC[C@H]1N2C(=O)NCc1cccc2ccccc12 ?
ZTA DNA inh: 1; HCV core dimer: 8; PP1 inh: -2; EBNA-1 inh: -2

How did O=C1NC(=O)N(c2ccccc2)C(=O)/C1=C\c1ccc([N+](=O)[O-])s1 do in these assays?
ZTA DNA inh: -2; HCV core dimer: 2; NS3 helicase inh: 41*; PP1 inh: 0; EBNA-1 inh: 3; NS3 hel confirm: 50*; FID counter trip: 11; DNA FID DR: >79

Results for O=C1NC(=S)NC(=O)C1=Cc1ccc(Br)s1 ?
ZTA DNA inh: -4; HCV core dimer: 4; NS3 helicase inh: 45*; PP1 inh: -2; EBNA-1 inh: -7; NS3 hel confirm: 56*; FID counter trip: 8

What do the screens show for `CCc1ccc(NC(=O)C(C)OC(=O)c2c(C)nn(Cc3ccccc3)c2Cl)cc1` (stereo unspecified)?
ZTA DNA inh: 8; HCV core dimer: 1; NS3 helicase inh: 9; PP1 inh: -1; EBNA-1 inh: 3

Results for O=C1NC(=O)N(Cc2ccc(F)cc2)C(=O)/C1=C\C=C\c1ccco1 ?
ZTA DNA inh: 6; HCV core dimer: 13; NS3 helicase inh: 41*; PP1 inh: 21*; EBNA-1 inh: 0; NS3 hel confirm: 32; FID counter trip: 20; PP1 inh confirm: 23*; PP5 counter: -1

What do the screens show for `Cc1nn(Cc2ccccc2)c(Cl)c1C(=O)OCC(=O)Nc1cccc2ccccc12`?
ZTA DNA inh: 6; HCV core dimer: 13; NS3 helicase inh: 1; PP1 inh: 1; EBNA-1 inh: 61*; EBNA-1 inh conf: 15; ZTA DNA inh trip: -6

Results for COC(=O)C1=C(c2ccc(OCc3ccccc3)cc2)C[C@@H]2CC[C@H]1N2C(=O)NCc1cccc(C(F)(F)F)c1 ?
ZTA DNA inh: -16; PP1 inh: 12

What do the screens show for `Cc1nc2ccc(Cl)cc2c(-c2ccccc2)c1C(=O)O`?
ZTA DNA inh: 0; HCV core dimer: 3; NS3 helicase inh: -2; PP1 inh: -4; EBNA-1 inh: 2
